The M2OR odorant receptor database

Legend:
Conditions in all cases: stereoisomer not certain
OR10G2 (Homo sapiens) = biological target: T1, OR10G2 (Homo sapiens) (UniProt Q8NGC3)
T1 sequence (whole entry): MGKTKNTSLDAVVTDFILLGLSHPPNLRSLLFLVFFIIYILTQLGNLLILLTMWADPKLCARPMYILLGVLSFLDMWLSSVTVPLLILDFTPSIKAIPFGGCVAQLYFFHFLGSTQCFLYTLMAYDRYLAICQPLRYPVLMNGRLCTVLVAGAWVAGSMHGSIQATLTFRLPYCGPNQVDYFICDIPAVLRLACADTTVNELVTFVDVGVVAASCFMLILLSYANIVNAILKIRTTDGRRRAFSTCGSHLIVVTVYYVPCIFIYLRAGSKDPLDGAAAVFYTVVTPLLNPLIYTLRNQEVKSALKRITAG
Summary of the method: (§1)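 Transient luciferase assays in mammalian cell lines were common, though methods varied by source. The values come from published papers and their supplementary material, with extra details from the original authors when needed. Responsive refers to a measured signal the original authors judged statistically different from baseline, and non-responsive (inactive) to the remainder.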

OR10G3 (Homo sapiens) = biological target: T2, OR10G3 (Homo sapiens) (UniProt Q8NGC4)
T2 sequence (whole entry): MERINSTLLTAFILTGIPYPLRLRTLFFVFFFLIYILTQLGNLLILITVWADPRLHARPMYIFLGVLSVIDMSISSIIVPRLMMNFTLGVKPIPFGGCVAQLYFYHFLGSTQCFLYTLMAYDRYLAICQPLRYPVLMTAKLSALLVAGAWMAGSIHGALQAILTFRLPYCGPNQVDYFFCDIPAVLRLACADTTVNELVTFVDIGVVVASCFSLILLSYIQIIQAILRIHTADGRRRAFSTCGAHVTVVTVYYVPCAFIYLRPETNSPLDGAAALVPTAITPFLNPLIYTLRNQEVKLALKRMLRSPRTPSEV
Summary of the method: as §1

OR10G4 (Homo sapiens) = biological target: T3, OR10G4 (Homo sapiens) (UniProt Q8NGN3)
T3 sequence (whole entry): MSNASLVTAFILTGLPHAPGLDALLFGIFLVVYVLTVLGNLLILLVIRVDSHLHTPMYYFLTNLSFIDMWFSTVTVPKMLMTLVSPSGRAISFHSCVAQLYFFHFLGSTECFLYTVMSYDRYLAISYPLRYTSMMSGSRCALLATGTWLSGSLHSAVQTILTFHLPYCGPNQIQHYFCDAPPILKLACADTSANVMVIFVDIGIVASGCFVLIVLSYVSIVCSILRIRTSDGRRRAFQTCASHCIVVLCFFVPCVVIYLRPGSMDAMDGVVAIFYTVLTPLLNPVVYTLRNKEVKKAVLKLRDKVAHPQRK
Summary of the method: as §1

OR10G6 (Homo sapiens) = biological target: T4, OR10G6 (Homo sapiens) (UniProt Q8NH81)
T4 sequence (whole entry): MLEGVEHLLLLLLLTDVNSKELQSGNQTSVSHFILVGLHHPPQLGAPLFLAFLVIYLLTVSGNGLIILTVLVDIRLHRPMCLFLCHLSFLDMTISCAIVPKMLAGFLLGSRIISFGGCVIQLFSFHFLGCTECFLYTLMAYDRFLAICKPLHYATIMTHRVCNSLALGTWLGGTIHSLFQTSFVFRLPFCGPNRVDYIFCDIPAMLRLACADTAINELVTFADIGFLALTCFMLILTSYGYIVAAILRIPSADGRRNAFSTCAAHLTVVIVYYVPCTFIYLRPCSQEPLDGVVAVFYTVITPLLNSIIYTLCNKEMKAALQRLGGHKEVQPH
Summary of the method: as §1

OR10G7 (Homo sapiens) = biological target: T5, OR10G7 (Homo sapiens) (UniProt Q8NGN6)
T5 sequence (whole entry): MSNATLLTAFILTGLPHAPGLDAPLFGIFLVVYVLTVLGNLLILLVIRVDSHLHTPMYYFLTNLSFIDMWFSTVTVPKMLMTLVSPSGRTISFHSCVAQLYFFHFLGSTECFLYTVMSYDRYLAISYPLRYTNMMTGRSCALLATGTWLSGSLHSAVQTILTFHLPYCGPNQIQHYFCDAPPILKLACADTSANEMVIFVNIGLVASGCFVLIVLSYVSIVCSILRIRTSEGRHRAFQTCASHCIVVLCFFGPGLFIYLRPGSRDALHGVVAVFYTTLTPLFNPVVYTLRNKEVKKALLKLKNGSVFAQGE
Summary of the method: as §1

OR10G8 (Homo sapiens) = biological target: T6, OR10G8 (Homo sapiens) (UniProt Q8NGN5)
T6 sequence (whole entry): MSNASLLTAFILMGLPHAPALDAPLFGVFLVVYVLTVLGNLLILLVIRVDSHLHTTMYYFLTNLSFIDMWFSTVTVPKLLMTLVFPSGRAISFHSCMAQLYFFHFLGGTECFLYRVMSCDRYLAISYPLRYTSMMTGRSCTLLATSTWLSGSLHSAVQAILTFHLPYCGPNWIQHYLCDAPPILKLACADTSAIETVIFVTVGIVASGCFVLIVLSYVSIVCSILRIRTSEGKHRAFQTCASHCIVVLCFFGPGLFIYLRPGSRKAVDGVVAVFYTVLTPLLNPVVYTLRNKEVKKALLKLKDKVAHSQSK
Summary of the method: as §1

OR10G9 (Homo sapiens) = biological target: T7, OR10G9 (Homo sapiens) (UniProt Q8NGN4)
T7 sequence (whole entry): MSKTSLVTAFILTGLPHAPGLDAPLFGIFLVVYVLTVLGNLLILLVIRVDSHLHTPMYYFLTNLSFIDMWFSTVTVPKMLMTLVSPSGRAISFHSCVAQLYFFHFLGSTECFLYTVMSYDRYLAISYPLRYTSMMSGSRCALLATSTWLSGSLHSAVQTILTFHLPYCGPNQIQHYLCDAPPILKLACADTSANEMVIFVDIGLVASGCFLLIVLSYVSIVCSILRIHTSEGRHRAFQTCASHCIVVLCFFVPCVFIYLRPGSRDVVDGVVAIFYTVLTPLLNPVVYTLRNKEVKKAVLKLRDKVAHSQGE
Summary of the method: as §1

OR10H1 (Homo sapiens) = biological target: T8, OR10H1 (Homo sapiens) (UniProt Q9Y4A9)
T8 sequence (whole entry): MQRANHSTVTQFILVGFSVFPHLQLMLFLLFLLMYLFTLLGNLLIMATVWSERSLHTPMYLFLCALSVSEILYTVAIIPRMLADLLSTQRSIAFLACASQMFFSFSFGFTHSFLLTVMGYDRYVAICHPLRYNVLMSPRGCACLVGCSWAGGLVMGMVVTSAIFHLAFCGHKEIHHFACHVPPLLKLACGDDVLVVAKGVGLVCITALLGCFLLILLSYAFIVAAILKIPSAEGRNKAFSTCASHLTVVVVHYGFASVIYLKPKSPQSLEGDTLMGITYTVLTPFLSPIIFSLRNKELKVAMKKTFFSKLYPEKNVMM
Summary of the method: as §1

OR10H2 (Homo sapiens) = biological target: T9, OR10H2 (Homo sapiens) (UniProt O60403)
T9 sequence (whole entry): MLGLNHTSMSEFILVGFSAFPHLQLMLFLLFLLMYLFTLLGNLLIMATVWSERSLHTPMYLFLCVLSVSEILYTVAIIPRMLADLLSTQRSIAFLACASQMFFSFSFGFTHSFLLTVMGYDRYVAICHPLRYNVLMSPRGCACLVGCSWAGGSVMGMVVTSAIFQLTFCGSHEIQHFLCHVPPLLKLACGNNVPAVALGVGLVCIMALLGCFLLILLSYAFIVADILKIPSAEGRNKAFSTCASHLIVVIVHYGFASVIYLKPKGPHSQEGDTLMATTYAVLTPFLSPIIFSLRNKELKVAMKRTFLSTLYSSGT
Summary of the method: as §1

OR10H3 (Homo sapiens) = biological target: T10, OR10H3 (Homo sapiens) (UniProt O60404)
T10 sequence (whole entry): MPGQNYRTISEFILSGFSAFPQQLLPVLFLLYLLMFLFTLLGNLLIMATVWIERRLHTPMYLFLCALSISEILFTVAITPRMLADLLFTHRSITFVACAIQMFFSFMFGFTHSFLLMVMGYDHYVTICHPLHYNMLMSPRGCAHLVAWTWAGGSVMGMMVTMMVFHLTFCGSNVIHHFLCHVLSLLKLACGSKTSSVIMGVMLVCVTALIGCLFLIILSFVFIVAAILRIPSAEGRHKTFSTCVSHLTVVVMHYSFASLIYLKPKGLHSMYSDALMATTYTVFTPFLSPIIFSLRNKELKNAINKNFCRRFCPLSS
Summary of the method: as §1

Measured: odorant receptor agonist call;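 note: active if original authors judged signal statistically different from baseline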

CCCCCC(S)C(C)CO (stereo not given)
inactive: all assays above
